Assay outcomes as filed in PubChem.
Compounds with a hit are over-represented: about 3.8% of the library has one in this group of screens.
Beta cell apopt = beta cell apoptosis inhibition | INS-1E cytokine-induced death, ATP luminescence, 48 h; percent of positive-control rescue, neutral wells zero | protection from apoptosis, % (test concentration not listed) | 300,000 tested, 0.8% active;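 active = Every replicate reaches about 75%, or at least half do and their mean reaches it too, limit read from the data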;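 also: higher means more ATP so stronger rescue from cytokine killing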
MC4R antag cAMP = antagonists of human melanocortin 4 receptor (MC4R). MC4R-expressing cells, MTII-stimulated cAMP, LANCE TR-FRET. inhibition, % at 6.5 µM. 360,000 tested, 0.48% active. AID 540295;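 active = inhibition above its plate's cutoff, the mean of tested wells on that plate plus 3 SD, cut at about 29% in these data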
Target sequence (P32245 whole entry, looked up): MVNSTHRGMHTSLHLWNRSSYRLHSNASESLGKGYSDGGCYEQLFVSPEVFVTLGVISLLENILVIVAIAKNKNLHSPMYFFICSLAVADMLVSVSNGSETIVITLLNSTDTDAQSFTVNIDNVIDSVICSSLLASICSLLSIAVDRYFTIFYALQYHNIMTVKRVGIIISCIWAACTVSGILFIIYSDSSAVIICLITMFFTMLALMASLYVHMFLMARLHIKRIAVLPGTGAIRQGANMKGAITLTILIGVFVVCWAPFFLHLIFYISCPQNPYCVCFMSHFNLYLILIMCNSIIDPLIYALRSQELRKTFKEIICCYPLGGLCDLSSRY
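material = U2OS cells stably expressing human melanocortin 4 receptor (MC4R) | also added = Melanotan II challenge | dosing = single nominal compound dose of 6.5 µM | detection = TR-FRET with Eu-cAMP and labeled anti-cAMP, 671 nm | replication = singlicate | timing = compound 30 min, challenge 1 h, detection 1 h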
CSC inhib = blocks cancer stem cells | cancer stem cell-like cells viability, luminescence | inhibition, % at 7.5 µM | 300,000 tested, 1.1% active | AID 2717; in the data active = inhibition above about 75%; tested in HMLE shEcad cells
TMEM16A act = mouse TMEM16A channel activation, primary screen. 340,000 tested, 0.3% active. HEK293 TMEM16A/YFP-H148Q/I152L, iodide quench fluorescence; active compounds read low. B-score at 10 µM;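 active = fluorescence-ratio B-score plate-corrected deviation score at least 3 library SD below zero, with starting fluorescence score within 5 deviations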;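 also: channel opened by trigger with iodide after compound preincubation; score built on the fluorescence ratio of max minus min over baseline; more negative score means more quench and so TMEM16A activation or potentiation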
ANO1 block = inhibitors of mouse TMEM16A calcium-activated chloride channel | Q8BHY3 | HEK293 TMEM16A/YFP iodide influx fluorescence, ionomycin | normalized B-score (activity score, 25-100; higher = stronger inhibition) at 10 µM | 310,000 tested, 1.2% active | AID 588511;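 active = ratio plate-corrected score three or more library SD toward inhibition, starting fluorescence score within five deviations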;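 also: score derived from kinetic fluorescence span divided by baseline fluorescence per well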
MC4R barr agon = activates human MC4R beta-arrestin recruitment. P32245. activation, % at 8.9 µM. U2OS MC4R beta-arrestin complementation, luminescence; percent of melanotan II response, DMSO zero. 360,000 tested, 0.98% active;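 active = activation above a per-plate cutoff, the mean activation of sample wells on that plate plus 3 SD, cut at about 8% in these data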
MC4R barr conf = human MC4R beta-arrestin agonism confirmation | shares compounds with MC4R barr agon | U2OS MC4R beta-arrestin recruitment, luminescence; scaled DMSO 0%, Melanotan II 100% | activation, % at 8.9 µM | 2,400 tested, 31% active;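 active = mean activation across replicates above the hit cutoff set in the earlier primary screen, cut at about 8% in these data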
MOR-DOR barr ag = activates mu-delta opioid heterodimer, MC4R agonist counter-screen. shares compounds with MC4R barr agon. U2OS PathHunter beta-arrestin, beta-gal luminescence; percent of deltorphin B response, DMSO zero. activation, % at 9.2 µM. 2,400 tested, 5.8% active;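 active = mean activation across replicates exceeds the hit threshold derived in the earlier primary screen, cut at about 18% in these data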
Each line names hits and unclear results; the compound was inactive in the other large screens (follow-up assays come after a bar, where shown); ! = repeats disagree.

C/C(=N\Nc1ccccn1)c1ccc2c(c1)OCO2	none
COc1ccccc1N=Nc1nc(-c2ccccc2)c(-c2ccccc2)[nH]1	none
COc1ccc(CNC(=O)C(=O)NCC2OCCN2S(=O)(=O)c2ccc(OC)cc2)cc1 (stereo unspecified)	none
CCOC(=O)c1oc2ccccc2c1NC(=O)COc1ccc(F)cc1	MC4R barr agon 36.9 | MC4R barr conf 25.1 | MOR-DOR barr ag 21.5
COCCCNC(=S)Nc1ccc2nc(N3CCOCC3)cc(C)c2c1	none
Cc1ccc(C)c(OCC(=O)Nc2nonc2NC(=O)COc2cc(C)ccc2C)c1	MC4R barr agon 19.2 | MC4R barr conf inactive | MOR-DOR barr ag inactive
CC[C@@H]1C/C=C\Cc2ccccc2[C@@H](C(=O)C[C@H](O)CC(C)=O)OC1=O	none (no result: TMEM16A act, ANO1 block)
O=C(NCCc1ccc(Cl)cc1)c1cc(-c2ccccn2)nc2ccccc12	MC4R barr agon 11 | MC4R barr conf inactive | MOR-DOR barr ag inactive
O=C(c1ccccc1)c1ccc2nc(-c3ccc(NC(=O)c4ccccc4F)cc3)[nH]c2c1	MC4R barr agon 12 | MC4R barr conf inactive | MOR-DOR barr ag inactive
S=c1[nH]nc(C2CC2c2ccc(Cl)cc2)n1-c1ccc(Cl)cc1 (stereo unspecified)	MC4R barr agon 11 (no result: Beta cell apopt, CSC inhib) | MC4R barr conf inactive | MOR-DOR barr ag inactive
CC(=O)c1sc(NC(=O)CCCOc2ccc(Cl)cc2)nc1C	MC4R barr agon 11 | MC4R barr conf inactive | MOR-DOR barr ag inactive
CN(C)CCNC(=O)c1cccc(-c2cnc3c(NC=O)cc(/C=C/c4ccccc4)cn23)c1	MC4R barr agon 17 (no result: Beta cell apopt, CSC inhib, TMEM16A act, ANO1 block) | MC4R barr conf inactive | MOR-DOR barr ag inactive
CCc1c(C)sc(NC(=O)Cn2nc(C(F)(F)F)c3c2CCCC3)c1C#N	MC4R barr agon 10 | MC4R barr conf inactive | MOR-DOR barr ag inactive
S=c1[nH]nc(-c2cc(-c3ccccc3)n[nH]2)n1/N=C/c1ccccc1	none
O=C(Nc1ccc2c(c1)Cc1ccccc1-2)c1ccncc1	none
CCNc1nc(NCC)nc(SCCOC(=O)c2ccccc2)n1	none
COc1ccc(-c2cc(-c3ccccc3)nc(Cl)n2)cc1OC	MC4R barr agon 13 | MC4R barr conf inactive | MOR-DOR barr ag inactive
CN(C)C(=O)c1cccc(-c2cnc3c(NC=O)cc(-c4cc(F)c(F)c(F)c4)cn23)c1	none (no result: Beta cell apopt, CSC inhib, TMEM16A act, ANO1 block)
COc1cc(C(=O)Nc2nnc(-c3sccc3C)s2)cc(OC)c1OC	MC4R barr agon 12 | MC4R barr conf 23 | MOR-DOR barr ag inactive
CCCC(=O)N1CCC1(C)C(=O)Nc1ccc2scnc2c1 (stereo unspecified)	none (no result: Beta cell apopt, CSC inhib, TMEM16A act, ANO1 block)
COc1cc2c(cc1NC(=O)Nc1ccc(F)cc1)oc1ccccc12	MC4R barr agon 11 | MC4R barr conf inactive | MOR-DOR barr ag inactive
O=C(O)c1ccc(-n2ccnc2)c([N+](=O)[O-])c1	none (no result: Beta cell apopt)
O=C(N[C@@H](Cc1ccccc1)C(=O)OCC(=O)N1CCOCC1)c1cccs1	none
O=C1NC2(NN1c1ccccc1)C1CC3CC(C1)CC2C3 (stereo unspecified)	MC4R barr agon 18 | MC4R barr conf inactive | MOR-DOR barr ag inactive
CCOC(=O)c1sc(N(Cc2ccccc2)C(=O)CCl)nc1C	MC4R barr agon 16 | MC4R barr conf inactive | MOR-DOR barr ag 38
Oc1cc(OCc2ccccc2)ccc1-c1[nH]ncc1-c1ccccc1	MC4R barr agon 13 | MC4R barr conf inactive | MOR-DOR barr ag inactive
Cc1cc(C)cc(NC(=O)Nc2ccc(NC(=O)c3ccccc3O)cc2)c1	CSC inhib 92, MC4R barr agon 16 | MC4R barr conf inactive | MOR-DOR barr ag inactive
CCC(C)[C@H](NS(=O)(=O)c1ccc(F)cc1Br)C(=O)OC (stereo partly specified)	none (no result: Beta cell apopt, CSC inhib, TMEM16A act, ANO1 block)
COc1ccc(OC)c(NC(=S)NC(=O)c2ccc(Br)o2)c1	MC4R barr agon 10.6 | MC4R barr conf inactive | MOR-DOR barr ag 19.2
NC(=O)C1=CC2C3C=CC2(O)C(=O)OC3O1 (stereo unspecified)	none (no result: Beta cell apopt, CSC inhib, ANO1 block)
Cc1cccc(NC(=O)C2C3CCC4C(CCC32)C4(Cl)Cl)c1 (stereo unspecified)	MC4R barr agon 13 | MC4R barr conf inactive | MOR-DOR barr ag inactive
Cc1ccc(S(=O)(=O)NN2CCCCCC2)cc1	none (no result: Beta cell apopt, CSC inhib, TMEM16A act, ANO1 block)
Cc1cc(NC(=O)c2cccc(COc3ccc(Br)cc3)c2)no1	MC4R barr agon 12 (no result: Beta cell apopt) | MC4R barr conf 12 | MOR-DOR barr ag inactive
CC1CC(C)CN(CCCNC(=O)C2CCCN(S(=O)(=O)N3CC(C)CC(C)C3)C2)C1 (stereo unspecified)	none
C=CCn1c(SCC(=O)NC(=O)NCc2ccco2)nc2sc(CC)cc2c1=O	MC4R barr agon 12 | MC4R barr conf inactive | MOR-DOR barr ag inactive
COc1ccc(CCN2CC(C(=O)N(C)Cc3cccnc3)CC2=O)cc1OC (stereo unspecified)	none (no result: CSC inhib, ANO1 block)
CCOC(=O)c1cnc(-n2nc(C)cc2C)nc1Nc1ccc(OC)cc1	none
Cc1cccc(NC(=O)CSc2nc(COc3ccccc3)nc3ccccc23)c1C	MC4R barr agon 20 | MC4R barr conf inactive | MOR-DOR barr ag inactive
Cc1ccc2c(c1)C1CN(C)CCC1N2S(=O)(=O)c1ccccc1F (stereo unspecified)	none (no result: CSC inhib, ANO1 block)
O=C(CSc1nnc2ccc(-c3ccccn3)nn12)Nc1ccccc1F	none (no result: Beta cell apopt)
COc1cccc(S(=O)(=O)N(C)C[C@@H]2Oc3cc(C#CCN(C)C)ccc3S(=O)(=O)N([C@H](C)CO)C[C@@H]2C)c1	none (no result: Beta cell apopt, CSC inhib, TMEM16A act, ANO1 block)
COc1ccc(C(C)=O)cc1COC(=O)c1c(C)noc1C	none
O=C(O)C1C2OC3C(OC(=O)C31)C2Br (stereo unspecified)	none (no result: Beta cell apopt, CSC inhib, ANO1 block)
COc1ccc(OC)c(C(=O)NC(CC(N)=O)c2ccc(N3CCC(Cc4ccccc4)CC3)c([N+](=O)[O-])c2)c1 (stereo unspecified)	none
CCOC(=O)c1c(C)[nH]c(C(=O)OCc2ccc(C)cc2)c1C	none
Cc1ccc(/C=C/C(=O)Nc2nnc(SCc3ccc(C#N)cc3)s2)o1	MC4R barr agon 51 | MC4R barr conf inactive | MOR-DOR barr ag inactive
